Three compounds from ChEMBL document CHEMBL1129545, “Synthesis and evaluation of the antiproliferative effects of 1-O-hexadecyl-2-O-methyl-3-O-(2'-acetamido-2'-deoxy-beta-D- glucopyranosyl)-sn-glycerol and 1-O-hexadecyl-2-O-methyl-3-0- (2'-amino-2'-deoxy-beta-D-glucopyranosyl)-sn-glycerol on epithelial cancer cell growth” (J Med Chem, 1996) can be followed below.

Holding throughout (type): functional, cell-based
In assay [1] the test system is OVCAR-3. The experiment in a line: Inhibitory activity against OVCAR-3 cell growth. As to conditions: Homo sapiens. An outline of the steps:
(§1)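 OVCAR-3 ovarian adenocarcinoma cells in RPMI 1640 with 20% FBS and 10 μg/mL insulin, in 24-well plates. At log phase, medium was replaced with drug-containing medium (0–30 μM, serial dilution of ethanol stocks) for 48 h. Increase in cell number was counted on a Coulter counter relative to drug-free wells, and IC50 was taken as 50% inhibition.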

In assay [2] the test system is OVCAR-3. The experiment in a line: Inhibitory activity against OVCAR-3 epithelial Cancer cell line at the concentration 0-30 uM for 48 hr. The following applies: Homo sapiens, OVCAR-3, 48 h. The procedure, abridged: as §1
Another assay deals with T84. The experiment in a line: Inhibitory activity against T84 epithelial Cancer cell line at the concentration 0-30 uM for 48 hr. As to conditions: Homo sapiens, T84, 48 h. An outline of the steps:
(§2)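 Human lines from frozen ATCC stocks: A549 in Ham's F-12, T84 in 1:1 F-12/DMEM, MCF-7 and A427 in DMEM, with 10% FBS. Log-phase cells in 24-well plates had medium replaced with drug-containing medium (0–30 μM, serial dilution of ethanol stocks) for 48 h. Coulter counts of cell increase as percent of drug-free controls; IC50 for 50% inhibition; means of eight determinations.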

The next assay relates to A-427. The experiment in a line: Inhibitory activity against A427 epithelial Cancer cell line at the concentration 0-30 uM for 48 hr. The following applies: Homo sapiens, A-427, 48 h. The procedure, abridged:
as §2

A further assay deals with A549. The experiment in a line: Inhibitory activity against A549 epithelial Cancer cell line at the concentration 0-30 uM for 48 hr. As to conditions: Homo sapiens, A549, 48 h. An outline of the steps:
as §2

The next assay concerns MCF7. The experiment in a line: Inhibitory activity against MCF-7 epithelial Cancer cell line at the concentration 0-30 uM for 48 hr. The following applies: Homo sapiens, MCF7, 48 h. An outline of the steps: as §2

As for `CCCCCCCCCCCCCCCCOP(=O)([O-])OCC[N+](C)(C)C` [MILTEFOSINE], the 50% inhibitory concentration (IC50) in the assay on OVCAR-3 [1] is more than 30 µM.
As to `CCCCCCCCCCCCCCCCOC[C@H](CO[C@H]1O[C@@H](CO)[C@H](O)[C@@H](O)[C@@H]1NC(C)=O)OC`, the IC50 in the assay on OVCAR-3 [2] is 12 µM; in the assay with T84, more than 30 µM; with A-427, 24.5 µM; with A549 it was 9 µM; with MCF7 it was 17 µM.
With `CCCCCCCCCCCCCCCCOC[C@H](CO[C@H]1O[C@@H](CO)[C@H](O)[C@@H](O)[C@@H]1N)OC`, the IC50 with OVCAR-3 [2] stood at 4 µM; in the assay on T84, 12.2 µM; in the assay on A-427, 7 µM; in the assay on A549 it was 8.3 µM; in the assay on MCF7, 6.5 µM.

The IC50 is the concentration at which inhibition is half-maximal. Read a high IC50 as lower potency.
